Source: PubChem
RBBP9 inhibitor: blocks human serine hydrolase RBBP9. recombinant RBBP9, FP-Rh probe fluorescence polarization. 220,000 compounds, 0.2% hits. inhibition, % at 7.94 µM. O75884;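 active = inhibition above the campaign mean of all tested compounds plus 3 SD, cut at about 14% in these data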;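 also: plate controls were DMSO wells with RBBP9 for no effect and wells lacking RBBP9 protein for full effect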
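Measured by: FP readout at 525/598 nm; material: recombinant human RBBP9; also added: Serine-hydrolase probe FP-Rh, 375 nM pre-mixing; medium: Tris buffer pH 8.0, NaCl, Pluronic; replication: one well per compound; doses: one concentration, 7.94 µM nominal, 0.794% DMSO; timing: preincubation 30 min plus labeling 45 min at 25 °C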
mABHD4 FP: inhibits mouse alpha/beta hydrolase domain 4. Q8VD66. purified mABHD4, FP-Rh probe fluorescence polarization. inhibition, % at 8.92 µM. 370,000 compounds, 0.54% hits;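 active = inhibition exceeding the mean over every tested compound plus 3 SD, cut at about 30% in these data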;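 also: 0% = plate median of compound wells and 100% = S159A mutant with DMSO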
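Test system: mouse ABHD4 enzyme, wild type. Reagent: FP-Rh fluorescent activity-based probe, added after compound pre-incubation. Timing: pre-incubation 45 min, probe exposure 60 min, at 25 °C. Technique: FP readout, ex 525 nm / em 598 nm. Benchmarks: high control S159A mutant with DMSO, low control median of compound wells.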
SIAE inh: inhibitors of human sialic acid acetylesterase SIAE | Q9HAT2 | SIAE FP-Rh probe binding, fluorescence polarization | inhibition, % at 9.66 µM | 370,000 compounds, 0.69% hits | AID 1053197;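 active = inhibition above a cutoff: mean of compounds within the control limits plus 3 SD of those, cut at about 17% in these data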;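 also: 0% = plate median of compound wells and 100% = probe without SIAE protein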
HTRA1 inhibitor: HTRA1 (human) protease inhibition. Q92743. recombinant HTRA1, FP-rhodamine activity-based probe, fluorescence polarization. inhibition, % at 5.96 µM. 340,000 compounds, 0.5% hits; in the data active = inhibition above about 36%;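 also: 0% = enzyme with DMSO and 100% = wells lacking enzyme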
Target sequence (Q92743 whole entry, looked up): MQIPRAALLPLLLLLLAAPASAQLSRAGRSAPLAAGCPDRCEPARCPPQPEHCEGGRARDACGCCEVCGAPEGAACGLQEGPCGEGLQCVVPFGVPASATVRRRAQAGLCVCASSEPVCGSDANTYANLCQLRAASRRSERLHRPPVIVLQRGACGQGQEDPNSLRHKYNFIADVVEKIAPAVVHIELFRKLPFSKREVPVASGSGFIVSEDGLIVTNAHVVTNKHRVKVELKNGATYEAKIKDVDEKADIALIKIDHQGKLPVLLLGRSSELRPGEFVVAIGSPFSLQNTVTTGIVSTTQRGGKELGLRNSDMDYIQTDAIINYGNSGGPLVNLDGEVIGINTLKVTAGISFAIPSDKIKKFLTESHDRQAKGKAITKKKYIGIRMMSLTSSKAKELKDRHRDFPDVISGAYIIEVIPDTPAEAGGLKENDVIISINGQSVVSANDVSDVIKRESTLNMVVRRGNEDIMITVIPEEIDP
SIAE confirm: human SIAE inhibition, confirmation; shares compounds with SIAE inh; 2,300 compounds, 13% hits; SIAE FP-Rh activity-based probe, fluorescence polarization; inhibition, % at 9.66 µM;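 active = mean inhibition of the replicates above the hit cutoff set in the primary screen, cut at about 17% in these data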;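 also: 0% = SIAE with DMSO and probe and 100% = probe without SIAE; inhibitors lower polarization as more probe stays unbound to SIAE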
Starred values were filed as active, the others as inactive; . = not tested or not shown. Only some compounds are listed: those with a hit (about 1.4% of all), similar ones and a draw of the others.

SMILES | RBBP9 inhibitor | mABHD4 FP | SIAE inh | HTRA1 inhibitor | SIAE confirm
CC1CCN(C(=O)c2[nH]cnc2C(=O)N[C@@H](CCCCNC(=O)OC(C)(C)C)C(=O)OC(C)(C)C)CC1 | . | -0.9 | 21.6* | -11.9 | -4.9
CCOC(=O)CSc1nc2ccc(NC(C)=O)cc2s1 | -2.1 | -1.2 | 2.8 | 7.8 | .
C[C@@H]1CN([C@H](C)CO)C(=O)CCCn2cc(nn2)CO[C@H]1CN(C)C(=O)c1ccc2ccn(C)c2c1 | . | 2.7 | -1.6 | . | .
CC1(C)CC(=O)C2=C(C1)NC1=C(C(=O)c3ccccc31)C2c1ccc(Cl)cc1 (configuration not stated) | -3.8 | 26.9 | 30.0* | 8.0 | 13.6
CC(=O)c1sccc1NC(=O)CC(C)(C)CC(=O)O | -0.1 | -1.7 | -3.2 | . | .
Cn1c(=O)c2cc(NC(=S)NC3CC3)ccc2n1Cc1ccc(F)cc1 | . | 5.4 | 18.1* | . | -0.3
Cc1cc(O)c(CN(C)C)c2c1C(=O)/C(=C/c1ccco1)O2 | . | 13.8 | 16.5 | -2.6 | .
COc1cc(/C=N/NC(=O)c2cccc([N+](=O)[O-])c2)ccc1OCc1ccc(C)cc1 | -6.5 | -5.3 | -2.3 | -5.0 | .
O=[N+]([O-])c1cccc(CN2CCN(c3cccc4[nH]ccc34)CC2)c1 | . | 3.2 | 20.4* | 1.9 | -2.4
Cc1nc(NS(=O)(=O)c2ccccc2)sc1NC(=O)Nc1ccc(Cl)cc1 | -2.2 | 17.9 | 17.6* | 3.5 | 27.3*
Cc1ccccc1S(=O)(=O)N(C)C[C@H]1OCc2cnnn2CCCC(=O)N([C@H](C)CO)C[C@H]1C | . | 6.0 | 7.4 | 3.3 | .
O=C(CN1CCC(NC(=O)NC2CCCC2)CC1)Nc1ccc2c(c1)OCCO2 | . | -4.0 | 4.7 | . | .
Cc1ccc(-c2cnc(NCc3cc4c(cc3[N+](=O)[O-])OCO4)n2C)cc1C | 3.3 | 13.9 | 0.7 | -1.7 | .
CC1(Oc2ccccc2-c2ccno2)CCN(Cc2csc3ccccc23)C1 (configuration not stated) | . | -20.9 | -2.3 | . | .
Cc1ccc(N(Cc2ccc(C(=O)NCC3CCCO3)cc2)S(C)(=O)=O)cc1C (configuration not stated) | -4.6 | -3.6 | 19.7* | -3.5 | 1.7
O=C(N/N=C/C=C\c1ccccc1[N+](=O)[O-])c1ccncc1 | 10.1 | 5.0 | -6.9 | 2.1 | .
COc1cccc(/C=N/Nc2ncnc(Cl)c2N)c1O | -4.4 | 8.7 | -10.1 | 1.3 | .
O=C1CCCN1c1ccc(S(=O)(=O)N2CCC(c3ccccc3)CC2)cc1 | -8.8 | -3.7 | 22.0* | -0.9 | -2.1
COc1cccc(N(C)C(=O)[C@@H](C)[C@@H](O)c2ccc(Cl)cc2)c1 | . | -1.1 | -2.2 | . | .
O=C(Cc1csc(N2CCOCC2)n1)N/N=C/c1ccc(O)c(O)c1O | -2.1 | 22.1 | 31.1* | 17.0 | 17.8*
O=C(Nc1ccc(F)cc1)Nc1nnc([C@@H]2C[C@H](O)[C@@H](CO)O2)s1 | . | 5.2 | -3.3 | . | .
CSC1=NC(C)(C)C=C(/C=C/c2ccc(Cl)cc2)N1 | -4.8 | 2.5 | 17.4* | -4.3 | 4.8
O=C(NC(=S)Nc1ccc(S(=O)(=O)Nc2nccs2)cc1)C1CC1 | -3.7 | -2.7 | 2.1 | 7.1 | .
CCCC1CCC2(CCCN2CCOC(=O)Nc2ccccc2C)CC1 (configuration not stated) | . | 2.4 | -3.4 | . | .
COc1cc([N+](=O)[O-])cc(/C=N/NC(=O)c2ccc(NC(=O)c3ccc(C)cc3)cc2)c1O | -5.6 | -6.2 | 18.1* | 7.7 | 11.5
SMILES | RBBP9 inhibitor | mABHD4 FP | SIAE inh | HTRA1 inhibitor | SIAE confirm
Nc1c(C(=O)Nc2ccccc2)sc2nc(-c3ccco3)ccc12 | 11.3 | 7.6 | 30.1* | -7.3 | 5.1
O=C(O)c1ccccc1NCc1cccnc1 | . | 0.7 | 1.7 | . | .
Cc1ccc(C(=O)COC(=O)c2cccc(NC(=O)c3ccc([N+](=O)[O-])cc3[N+](=O)[O-])c2)cc1 | -5.4 | -56.7 | 21.1* | 6.2 | -29.4
COc1ccc(Nc2nc(C)nc3c2nnn3Cc2ccccc2)cc1OC | -4.7 | -3.8 | 17.4* | -5.5 | -3.8
Cc1ccccc1OCCC(=O)Nc1ccc(S(=O)(=O)N2CCCC2)cc1 | . | -10.0 | 1.9 | -6.7 | .
CCOc1ccc(C(=O)C2CCN(C(=O)c3ccc([N+](=O)[O-])cc3)CC2)cc1 | . | -0.3 | 2.9 | 0.4 | .
